The nature of data set [1]: folding enthalpy; higher = less favourable; fluorescence melt of hairpins on a sequencing array, two-state fit. As to conditions: sodium 0.088 M. Put shortly:
(§1)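 Melting temperature and folding enthalpy were obtained by bootstrapped two-state fitting. Fits used Cy3 fluorescence of library hairpins with annealed Cy3 and quencher oligos on a sequenced MiSeq flow cell, imaged in 50 mM Na-HEPES pH 8.0, 25 mM NaCl in 2.5 °C steps up to 60 °C and normalised to pre-quench Cy3 and control constructs. Four replicates were combined by inverse-variance weighting, and fitted temperatures were raised by 9.35 °C to match UV melts.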

A short description of data set [2]: melting temperature; fluorescence melt of hairpins on a sequencing array, two-state fit, raised by 9.35 °C to match UV melts. As to conditions: sodium 0.088 M. Put shortly:
as §1

Regarding GATCAGCGACCTGATC ((((((....)))))), the folding enthalpy in data set [1] is -31.3 kcal/mol. In addition, the Tm in data set [2] was 47.4 °C.
Turning to GGATCCGAAAGGATTTCC ((((((....)))..))), in data set [1], the folding enthalpy is -13.7 kcal/mol. For the same sequence, in data set [2], the Tm amounted to 37.4 °C.
As to GGGCTGGGAAACCAGTCC ((.((((....)))).)), the folding enthalpy in data set [1] was -42.5 kcal/mol. Further, in data set [2], the Tm was determined as 57.3 °C.
Regarding GGCTACGAAAGTACAGCC ((((((....)))..))), the folding enthalpy in data set [1] is -26.9 kcal/mol. In data set [2], the Tm was 48 °C.
The corresponding values for GCATGGCGAAAGCCTCGC ((..(((....)))..)) are -13.4 kcal/mol and 43.7 °C.
The corresponding values for GTGATTGCGAAAGCACAC (((..(((....)))))) are -14.4 kcal/mol and 38.1 °C.
The corresponding values for GTTTGGTCGAAAGACAAC (((..(((....)))))) are -13.2 kcal/mol and 31.4 °C.
For GATGGGCGAAAGCCGATC (((.(((....))).))), the folding enthalpy in data set [1] is -18.8 kcal/mol. In data set [2], the Tm was 52.7 °C.
The corresponding values for GAGTACGGAAACGTACCC (.(((((....))))).) are -15.5 kcal/mol and 42.2 °C.
Consider CGGTTGAAAAACCG (((((....))))), for which the folding enthalpy in data set [1] was -29.6 kcal/mol. Moreover, the Tm in data set [2] is 56.2 °C.
The corresponding values for GCCGTTGCGAAAGCAGGC (((..(((....)))))) are -31.7 kcal/mol and 62.3 °C.
The corresponding values for GTGGACGAAAGTCACCAC ((((((....)))..))) are -16.4 kcal/mol and 38 °C.
The corresponding values for GCCACTCCGAAAGGAGGC (((..(((....)))))) are -8.62 kcal/mol and 43.9 °C.
For GATCGTCCTAACGATC ((((((....)))))), in data set [1], the folding enthalpy is -40.4 kcal/mol. The Tm in data set [2] was 55.5 °C.
The corresponding values for GCGGAGTACCGC ((((....)))) are -24.2 kcal/mol and 55.9 °C.
The corresponding values for CGCCCGGAAACGGGTGCG ((((((....)))..))) are -10.7 kcal/mol and 57.5 °C.
The corresponding values for GATCTAGATCTAGATC ((((((....)))))) are -37.3 kcal/mol and 47.5 °C.
Regarding GATCTCTACTGAGATC ((((((....)))))), in data set [1], the folding enthalpy was -41.6 kcal/mol. Further, the Tm in data set [2] was 53.2 °C.
The corresponding values for GGCGTCGAAAGACCCGCC ((((((....)))..))) are -17.5 kcal/mol and 55.3 °C.
The corresponding values for GAGCGTGGAAACATGCTC ((((.((....)).)))) are -55.5 kcal/mol and 55 °C.
Regarding GGTACGCCGAAAGGCACC (((..(((....)))))), the folding enthalpy in data set [1] is -8.21 kcal/mol. Moreover, the Tm in data set [2] was 32 °C.
The corresponding values for GCATACGAAAGTATCTGC ((((((....)))..))) are -15.5 kcal/mol and 37.9 °C.
The corresponding values for GCGGTCGAAAGACGTCGC ((((((....)))..))) are -23.7 kcal/mol and 50.5 °C.
The corresponding values for GGTATTGGAAACAGTACC ((((.((....)).)))) are -32.2 kcal/mol and 39.6 °C.
GCTCATACGAAAGTAAGC (((..(((....)))))): in data set [1], the folding enthalpy was -9.13 kcal/mol. Also, the Tm in data set [2] was determined as 28 °C.
The corresponding values for GATCTTTAACAAGATC ((((((....)))))) are -32.6 kcal/mol and 38.1 °C.
The corresponding values for GGCGCCGAAAGGCTAGCC ((((((....)))..))) are -21.6 kcal/mol and 61.7 °C.
The corresponding values for GGGGAGGGAAACCCCCCC ((((.((....)).)))) are -34.1 kcal/mol and 54.5 °C.
For GATTAGGAAACTAATC ((((((....)))))), the folding enthalpy in data set [1] was -30.5 kcal/mol. Moreover, the Tm in data set [2] amounted to 43.9 °C.
The corresponding values for GATCAACGCCTTGATC ((((((....)))))) are -26 kcal/mol and 46.1 °C.
The corresponding values for GCCAGCGAAAGCTCGGC ((((((....))).))) are -28.4 kcal/mol and 60.8 °C.
The corresponding values for GTTTGGGGAAACCCAAGC (.(((((....))))).) are -21.9 kcal/mol and 43.5 °C.
As for GATCGTGATCACGATC ((((((....)))))), in data set [1], the folding enthalpy is -53 kcal/mol. Further, the Tm in data set [2] turned out to be 58.2 °C.
For GACGAAGAAATTCGTC ((((((....)))))), the folding enthalpy in data set [1] is -34.1 kcal/mol. Moreover, in data set [2], the Tm stood at 53.8 °C.
The corresponding values for GGCGCCGAAAGGCGTGCC ((((((....)))..))) are -9.73 kcal/mol and 54.2 °C.
The corresponding values for GAAAGCGAAAGCTAATTC ((((((....)))..))) are -8.31 kcal/mol and 28.8 °C.
The corresponding values for GATCTGGCTCCAGATC ((((((....)))))) are -39.4 kcal/mol and 53.1 °C.
